A word on the pIC50: it is −log10 of the IC50, conventionally taken in molar units. Read a high pIC50 as a small IC50. Usually inhibition stands for the drop in the measured response relative to a control, in per cent.

pIC50: −log10 of the molar value. Where a name gives a salt, the structure may show the parent alone. Activity calls are given as the source filed them. No cut-off for these calls is given here. A value given as a limit tells only on which side of the number the result lay.

The values that follow come from ChEMBL document CHEMBL1156878, “New benzoxanthone derivatives as topoisomerase inhibitors and DNA cross-linkers” (Bioorg Med Chem, 2010).

The test system of one assay is HL-60. As to the kind of experiment: Cytotoxicity against human HL60 cells after 48 hrs by MTT assay. In kind it is functional, cell-based. The conditions noted are these: HL-60, 48 h. A digest of the protocol: (§1)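 Cells seeded at 2–4 × 10⁴ per well and held overnight at 37 °C, 5% CO₂, in medium with 10% FBS. On day 2 the medium was replaced with medium holding graded compound concentrations. Absorbance was read at 450 nm and fitted to a four-parameter logistic equation for IC₅₀. Mean ± SD of three experiments, each in triplicate.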
A general note: Tetrazolium dyes change colour on reduction, which living cells bring about.

A further assay has as its system DU-145. The assay is described as follows: Cytotoxicity against human DU145 cells after 48 hrs by MTT assay. In kind it is functional, cell-based. The conditions noted are these: DU-145, 48 h. A digest of the protocol: as §1
The next assay deals with MDA-MB-231. The assay is described as follows: Cytotoxicity against human MDA-MB-231 cells after 48 hrs by MTT assay. In kind it is functional, cell-based. The note with it: MDA-MB-231, 48 h. A digest of the protocol:
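Cells seeded at 2–4 × 10⁴ per well and grown overnight in medium with 10% FBS at 37 °C, 5% CO₂. Medium was then replaced with medium holding graded compound concentrations. Absorbance was read at 450 nm and IC50 fitted to a four-parameter logistic equation. Mean of three experiments run in triplicate.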

Another assay concerns HeLa. As to the kind of experiment: Cytotoxicity against human HeLa cells after 48 hrs by MTT assay. In kind it is functional, cell-based. A digest of the protocol: as §1
The next assay deals with HT-29. As to the kind of experiment: Cytotoxicity against human HT-29 cells after 48 hrs […]. The conditions noted are these: HT-29, 48 h. In kind it is functional, cell-based.
For assay [1], the target named is DNA topoisomerase 2-alpha (Homo sapiens) (UniProt P11388). The assay is described as follows: Inhibition of human recombinant DNA topoisomerase 2alpha -mediated pBR322 DNA relaxation at 100 uM by gel electrophoresis. In a few lines:
(§2)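 Relaxation of 200 ng supercoiled pBR322 by 1 unit human topo IIα, with or without compound, at 30 °C for 30 min. Buffer: 10 mM Tris-HCl pH 7.9, 50 mM NaCl, 50 mM KCl, 5 mM MgCl₂, 1 mM EDTA, 1 mM ATP, 15 µg/mL BSA. Stopped with EDTA and run on 1% agarose gel in TAE at 25 V for 4 h. Band analysis gave inhibition ratio.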

The target of assay [2] is T1, DNA topoisomerase 1 (Homo sapiens) (UniProt P11387).
T1 sequence (whole entry): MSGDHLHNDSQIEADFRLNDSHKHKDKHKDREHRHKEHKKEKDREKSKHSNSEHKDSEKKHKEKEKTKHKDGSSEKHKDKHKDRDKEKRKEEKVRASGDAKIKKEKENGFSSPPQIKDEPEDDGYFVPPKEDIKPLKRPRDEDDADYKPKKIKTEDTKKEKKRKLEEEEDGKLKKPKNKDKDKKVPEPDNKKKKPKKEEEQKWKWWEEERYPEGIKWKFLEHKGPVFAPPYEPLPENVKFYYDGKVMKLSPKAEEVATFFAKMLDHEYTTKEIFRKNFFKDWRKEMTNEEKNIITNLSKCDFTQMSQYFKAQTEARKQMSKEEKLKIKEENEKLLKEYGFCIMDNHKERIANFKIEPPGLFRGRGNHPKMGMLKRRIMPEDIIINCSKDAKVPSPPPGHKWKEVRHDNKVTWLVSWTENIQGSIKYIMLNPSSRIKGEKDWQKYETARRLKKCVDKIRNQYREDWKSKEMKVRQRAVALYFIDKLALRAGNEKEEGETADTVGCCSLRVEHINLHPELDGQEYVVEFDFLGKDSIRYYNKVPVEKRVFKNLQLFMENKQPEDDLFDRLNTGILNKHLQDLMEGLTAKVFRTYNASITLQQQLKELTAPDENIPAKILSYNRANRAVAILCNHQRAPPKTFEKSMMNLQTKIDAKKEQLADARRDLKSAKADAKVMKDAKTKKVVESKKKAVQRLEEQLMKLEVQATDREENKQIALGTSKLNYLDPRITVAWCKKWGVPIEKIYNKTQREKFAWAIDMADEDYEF
As to the kind of experiment: Inhibition of human recombinant topoisomerase 1-mediated pBR322 DNA relaxation at 20 uM by gel electrophoresis. A digest of the protocol: (§3)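 Relaxation of 100 ng supercoiled pBR322 by 0.4 units recombinant human topo I, with or without compound (20 mM DMSO stocks), at 37 °C for 30 min. Buffer: 10 mM Tris-HCl pH 7.9, 150 mM NaCl, 0.1% BSA, 1 mM spermidine, 5% glycerol. Run on 1% agarose gel in TAE at 15 V for 7 h, stained with ethidium bromide, bands quantified under UV to give inhibition ratio.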

In assay [3] the target is T1, DNA topoisomerase 1 (Homo sapiens). As to the kind of experiment: Inhibition of human recombinant topoisomerase 1-mediated pBR322 DNA relaxation at 100 uM by gel electrophoresis. In a few lines: as §3
The target in assay [4] is DNA topoisomerase 2-alpha (Homo sapiens) (UniProt P11388). The assay is described as follows: Inhibition of human recombinant DNA topoisomerase 2alpha -mediated pBR322 DNA relaxation at 20 uM by gel electrophoresis. A digest of the protocol: as §2
DNA topoisomerase 2-alpha (Homo sapiens), sequence (P11388 whole entry): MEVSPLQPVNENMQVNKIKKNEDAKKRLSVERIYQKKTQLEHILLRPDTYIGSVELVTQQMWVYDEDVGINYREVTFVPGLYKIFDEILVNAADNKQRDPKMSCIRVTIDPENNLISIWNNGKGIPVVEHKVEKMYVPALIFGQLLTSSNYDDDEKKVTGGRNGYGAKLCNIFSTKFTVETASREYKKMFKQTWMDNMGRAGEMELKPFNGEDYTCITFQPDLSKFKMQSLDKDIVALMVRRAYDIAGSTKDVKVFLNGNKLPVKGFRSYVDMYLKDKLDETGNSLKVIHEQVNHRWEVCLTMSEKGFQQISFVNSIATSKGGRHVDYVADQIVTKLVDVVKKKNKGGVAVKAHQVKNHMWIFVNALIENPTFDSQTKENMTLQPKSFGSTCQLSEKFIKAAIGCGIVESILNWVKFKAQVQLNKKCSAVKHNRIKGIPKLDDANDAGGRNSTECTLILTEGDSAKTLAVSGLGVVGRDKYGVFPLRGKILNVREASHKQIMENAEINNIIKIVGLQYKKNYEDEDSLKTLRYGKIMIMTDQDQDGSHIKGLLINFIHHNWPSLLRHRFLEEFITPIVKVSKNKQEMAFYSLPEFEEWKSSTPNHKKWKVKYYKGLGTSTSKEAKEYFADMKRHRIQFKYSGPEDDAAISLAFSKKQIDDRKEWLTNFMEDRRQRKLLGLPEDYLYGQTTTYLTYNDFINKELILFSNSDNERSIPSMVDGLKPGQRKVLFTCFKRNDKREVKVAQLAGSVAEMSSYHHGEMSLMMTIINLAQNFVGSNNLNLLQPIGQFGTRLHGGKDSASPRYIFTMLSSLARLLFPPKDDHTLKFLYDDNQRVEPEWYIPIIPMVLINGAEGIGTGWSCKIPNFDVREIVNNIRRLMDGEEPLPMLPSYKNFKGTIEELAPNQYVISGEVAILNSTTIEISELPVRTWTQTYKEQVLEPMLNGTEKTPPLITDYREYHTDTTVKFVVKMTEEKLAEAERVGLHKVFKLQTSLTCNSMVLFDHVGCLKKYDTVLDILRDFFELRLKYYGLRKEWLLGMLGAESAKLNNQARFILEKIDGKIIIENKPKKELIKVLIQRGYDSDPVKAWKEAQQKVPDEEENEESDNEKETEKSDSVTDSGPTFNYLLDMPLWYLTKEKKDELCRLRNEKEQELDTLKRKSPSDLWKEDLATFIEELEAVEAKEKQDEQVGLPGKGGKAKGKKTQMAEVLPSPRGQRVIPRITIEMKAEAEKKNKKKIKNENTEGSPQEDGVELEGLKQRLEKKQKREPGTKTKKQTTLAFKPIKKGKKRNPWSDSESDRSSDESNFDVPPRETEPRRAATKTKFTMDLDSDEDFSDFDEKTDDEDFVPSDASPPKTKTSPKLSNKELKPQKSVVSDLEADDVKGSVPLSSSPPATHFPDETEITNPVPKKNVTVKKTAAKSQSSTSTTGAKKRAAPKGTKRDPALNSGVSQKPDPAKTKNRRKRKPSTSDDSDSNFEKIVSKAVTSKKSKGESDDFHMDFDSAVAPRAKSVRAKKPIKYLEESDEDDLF
The test system of the next assay is Nucleic Acid. The assay is described as follows: Induction of DNA cross linking in linearized pBR322 at 100 uM by alkaline gel electrophoresis. In kind it is nucleic-acid assay. The note with it: Escherichia coli. A digest of the protocol: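 pBR322 was linearized with EcoRI and ethanol-precipitated, then incubated with compound for 2 h at room temperature in 10 mM Tris–HCl, 1 mM EDTA, pH 8.0. Samples ran on a denaturing 1.2% alkaline agarose gel in 50 mM NaOH, 1 mM EDTA. The gel was neutralized 1 h in 100 mM Tris, 150 mM NaCl, pH 7.6, alongside a HindIII marker.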

In the case of `COc1cccc2c1C(=O)c1c(O)c3c(c(O)c1C2=O)C[C@@](O)(C(=O)CO)C[C@@H]3O[C@H]1C[C@H](N)[C@H](O)[C@H](C)O1` [DOXORUBICIN HYDROCHLORIDE], the pIC50 in the assay on HL-60 was 6.03; in the assay with DU-145, 5.92; with MDA-MB-231 it was 5.50; in the assay on HeLa, 6.15; in the assay with HT-29, 6.02.
Consider `O=c1c2ccc3ccccc3c2oc2cc(OCC3CS3)cc(O)c12` (stereo unspecified), for which the pIC50 was 4.65 in the assay with HL-60; 4.96 in the assay with DU-145; less than 4.30 in the assay with MDA-MB-231; less than 4.30 with HeLa; less than 4.30 in the assay on HT-29. Also, the inhibition was 13.9% in assay [1], 2.5% in assay [2], 15.6% in [3] and -0% in assay [4].
As to `COc1cc([C@@H]2c3cc4c(cc3[C@@H](O[C@@H]3O[C@@H]5CO[C@@H](C)O[C@H]5[C@H](O)[C@H]3O)[C@H]3COC(=O)[C@H]23)OCO4)cc(OC)c1O` [ETOPOSIDE], the pIC50 was 6.01 in the assay with HL-60; 5.79 in the assay on DU-145; 5.54 with MDA-MB-231; 6.33 in the assay on HeLa; 5.85 in the assay on HT-29.
Consider `O=c1c2cc3ccccc3cc2oc2cc(OCC3CS3)cc(O)c12` (stereo unspecified), for which the pIC50 in the assay with HL-60 was 5.61; with DU-145, 5.81; in the assay on MDA-MB-231, 4.83; in the assay with HeLa, 5.07; with HT-29, 5.27. The inhibition was -0% in assay [1], -0% in assay [2], 0.5% in [3] and 7.2% in assay [4].
Regarding `CC[C@@]1(O)C(=O)OCc2c1cc1n(c2=O)Cc2cc3ccccc3nc2-1` [CAMPTOTHECIN], the pIC50 in the assay on HL-60 was 7.19; in the assay with DU-145, 5.45; in the assay with MDA-MB-231, 6.04; in the assay with HeLa, 6.07; in the assay on HT-29, 6.07.
`O=c1c2ccc3ccccc3c2oc2cc(OCC3CO3)cc(OCC3CO3)c12` (stereo unspecified): the pIC50 was 5.27 in the assay on HL-60; 5.89 in the assay on DU-145; 5.13 with MDA-MB-231; 4.62 with HeLa; 5.09 with HT-29. For the same compound, the inhibition in assay [1] was 5.7%; in assay [2] it was -0%; in assay [3] it was 11.9%; in assay [4], 0.1%. Moreover, in the assay on Nucleic Acid, the outcome was Active.
As to `O=c1c2ccc3ccccc3c2oc2cc(OCC3CS3)cc(OCC3CS3)c12` (stereo unspecified), the pIC50 is 4.43 with HL-60; 5.25 in the assay on DU-145; less than 4.30 in the assay with MDA-MB-231; 4.59 in the assay on HeLa; less than 4.30 in the assay with HT-29. The inhibition was found to be 71.9% in assay [1], 56.5% in assay [2], 79% in assay [3] and 72.7% in assay [4].
With `O=c1c2cc3ccccc3cc2oc2cc(OCC3CO3)cc(OCC3CO3)c12` (stereo unspecified), the pIC50 in the assay on HL-60 is 5.29; with DU-145, 5.52; in the assay on MDA-MB-231 it was 5.79; in the assay with HeLa, 5.66; in the assay on HT-29 it was 6.22. The inhibition in assay [1] was 60.1%; in [2], 8.8%; in [3], 12.3%; in assay [4] it was 8.9%. In addition, in the assay with Nucleic Acid, the result was Active.
With `O=c1c2c(O)cc(OCC3CO3)cc2oc2ccc3ccccc3c12` (stereo unspecified), the pIC50 is 5.64 in the assay on HL-60; 5.85 in the assay with DU-145; less than 4.30 in the assay with MDA-MB-231; less than 4.00 in the assay with HeLa; 6.02 in the assay with HT-29. The inhibition in [1] was 3.7%; in assay [2] it was 9.7%; in [3], -0%; in assay [4] it was -0%.
Regarding `O=c1c2c(OCC3CO3)cc(OCC3CO3)cc2oc2ccc3ccccc3c12` (stereo unspecified), the pIC50 in the assay on HL-60 was 5.19; in the assay with DU-145, 5.46; with MDA-MB-231 it was less than 4.30; with HeLa, 4.99; in the assay on HT-29 it was 5.13. Also, the inhibition in [1] is 1%; in assay [2] it was -0%; in assay [3], 18%; in [4] it was -0%. For the same compound, the result in the assay on Nucleic Acid was inactive.
Turning to `O=c1c2cc3ccccc3cc2oc2cc(OCC3CO3)cc(O)c12` (stereo unspecified), the pIC50 with HL-60 was 5.03; with DU-145 it was 4.44; in the assay on MDA-MB-231 it was 4.82; with HeLa, less than 4.00; in the assay with HT-29, 5.63. The inhibition in [1] was -0%; in assay [2] it was 2.6%; in [3], 13.7%; in assay [4], -0%.
Take `O=c1c2ccc3ccccc3c2oc2cc(OCC3CO3)cc(O)c12` (stereo unspecified): the pIC50 in the assay with HL-60 is 5.44; in the assay on DU-145, 5.59; in the assay on MDA-MB-231 it was 6.14; with HeLa, less than 4.30; with HT-29, 4.72. For the same compound, the inhibition in [1] came out at 9%; in assay [2], 10.6%; in assay [3], 1.7%; in [4], 5.5%.
As for `O=c1c2c(O)cc(OCC3CS3)cc2oc2ccc3ccccc3c12` (stereo unspecified), the pIC50 with HL-60 is 5.46; in the assay with DU-145, 5.06; in the assay on MDA-MB-231 it was 4.54; in the assay with HeLa, less than 4.00; in the assay with HT-29, 5.45. Further, the inhibition in assay [1] was 5.3%; in [2], 2.4%; in [3], -0%; in assay [4], -0%.
For the compound `O=c1c2cc3ccccc3cc2oc2cc(OCC3CS3)cc(OCC3CS3)c12` (stereo unspecified), the pIC50 with HL-60 was 5.29; with DU-145, 4.71; in the assay on MDA-MB-231, 5.29; in the assay on HeLa, 5.10; with HT-29 it was 5.78. The inhibition is 1.9% in assay [1], -0% in assay [2], 4.3% in [3] and 13.5% in assay [4].
As to `O=c1c2c(OCC3CS3)cc(OCC3CS3)cc2oc2ccc3ccccc3c12` (stereo unspecified), the negative logarithm of the IC50 (pIC50) in the assay on HL-60 is 5.73; with DU-145 it was 5.88; in the assay with MDA-MB-231, 4.72; in the assay on HeLa it was 4.60; in the assay on HT-29 it was 6.12. Besides, the inhibition in assay [1] is 4.4%; in assay [2], -0%; in assay [3], -0%; in assay [4], 8.4%.
